# In article PMC6247064 (Cancer Science, 2018):
# Tested on: Japanese patients with advanced solid tumors
# Assay: Phase 1 study: safety, tolerability, DLT and treatment-emergent adverse events
# Type: in vivo, human
# Method in brief: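 Open-label single-arm dose levels of 80 or 105 mg/m2 IV were given on day 1 of 14-day cycles, with at most 6 patients per level. Adverse events were graded by CTCAE v4.03. DLTs were related events in cycle 1 meeting predefined hematologic or nonhematologic criteria. Tolerability required a cycle 1 DLT rate <33%. Primary G-CSF prophylaxis was barred during DLT evaluation; G-CSF was allowed for treatment-emergent neutropenia and as secondary prophylaxis.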
structure (smiles),measurement,setting,value
COc1cccc(OCCCN)c1-c1cc(Nc2cnc(C#N)cn2)n[nH]1 [Prexasertib],TEAE related to study treatment: Lung infection,"105 mg/m^2 N = 6, Grade 3 + 4",0 n (%)
same,TEAE related to study treatment: Lymphocytopenia,"105 mg/m^2 N = 6, Grade 3 + 4",0 n (%)
same,TEAE related to study treatment: Nausea,"105 mg/m^2 N = 6, Grade 3 + 4",0 n (%)
same,TEAE related to study treatment: Neutropenia,"105 mg/m^2 N = 6, Grade 3 + 4",6 (100) n (%)
same,TEAE related to study treatment: Pyrexia,"105 mg/m^2 N = 6, Grade 3 + 4",0 n (%)
same,TEAE related to study treatment: Rash,"105 mg/m^2 N = 6, Grade 3 + 4",0 n (%)
same,TEAE related to study treatment: Rash maculopapular,"105 mg/m^2 N = 6, Grade 3 + 4",0 n (%)
same,TEAE related to study treatment: SVE (supraventricular extrasystoles),"105 mg/m^2 N = 6, Grade 3 + 4",0 n (%)
same,TEAE related to study treatment: Stomatitis,"105 mg/m^2 N = 6, Grade 3 + 4",0 n (%)
same,TEAE related to study treatment: Thrombocytopenia,"105 mg/m^2 N = 6, Grade 3 + 4",1 (16.7) n (%)
same,TEAE related to study treatment: Anemia,"105 mg/m^2 N = 6, Grade 4",0 n (%)
same,TEAE related to study treatment: Any,"105 mg/m^2 N = 6, Grade 4",3 (50.0) n (%)
same,TEAE related to study treatment: Atrial fibrillation,"105 mg/m^2 N = 6, Grade 4",0 n (%)
same,TEAE related to study treatment: Constipation,"105 mg/m^2 N = 6, Grade 4",0 n (%)
same,TEAE related to study treatment: ECG QT prolonged,"105 mg/m^2 N = 6, Grade 4",0 n (%)
same,TEAE related to study treatment: Fatigue,"105 mg/m^2 N = 6, Grade 4",0 n (%)
same,TEAE related to study treatment: Febrile neutropenia,"105 mg/m^2 N = 6, Grade 4",0 n (%)
same,TEAE related to study treatment: Headache,"105 mg/m^2 N = 6, Grade 4",0 n (%)
same,TEAE related to study treatment: Hypocalcemia,"105 mg/m^2 N = 6, Grade 4",0 n (%)
same,TEAE related to study treatment: Leukopenia,"105 mg/m^2 N = 6, Grade 4",1 (16.7) n (%)
same,TEAE related to study treatment: Lung infection,"105 mg/m^2 N = 6, Grade 4",0 n (%)
same,TEAE related to study treatment: Lymphocytopenia,"105 mg/m^2 N = 6, Grade 4",0 n (%)
same,TEAE related to study treatment: Nausea,"105 mg/m^2 N = 6, Grade 4",0 n (%)
same,TEAE related to study treatment: Neutropenia,"105 mg/m^2 N = 6, Grade 4",3 (50.0) n (%)
same,TEAE related to study treatment: Pyrexia,"105 mg/m^2 N = 6, Grade 4",0 n (%)
same,TEAE related to study treatment: Rash,"105 mg/m^2 N = 6, Grade 4",0 n (%)
same,TEAE related to study treatment: Rash maculopapular,"105 mg/m^2 N = 6, Grade 4",0 n (%)
same,TEAE related to study treatment: SVE (supraventricular extrasystoles),"105 mg/m^2 N = 6, Grade 4",0 n (%)
same,TEAE related to study treatment: Stomatitis,"105 mg/m^2 N = 6, Grade 4",0 n (%)
same,TEAE related to study treatment: Thrombocytopenia,"105 mg/m^2 N = 6, Grade 4",0 n (%)
same,Patients with at least 1 AE that led to a dose adjustment,105 mg/m^2 group,3 patients
same,Patients with at least 1 AE that led to a dose delay,105 mg/m^2 group,3 patients
same,Patients with at least 1 AE that led to dose reduction,105 mg/m^2 group (105 to 80 mg/m^2),1 patient
same,TEAE related to study treatment: Anemia,"Total N = 12, Any grade",3 (25.0) n (%)
same,TEAE related to study treatment: Any,"Total N = 12, Any grade",12 (100) n (%)
same,TEAE related to study treatment: Atrial fibrillation,"Total N = 12, Any grade",1 (8.3) n (%)
same,TEAE related to study treatment: Constipation,"Total N = 12, Any grade",3 (25.0) n (%)
same,TEAE related to study treatment: ECG QT prolonged,"Total N = 12, Any grade",2 (16.7) n (%)
same,TEAE related to study treatment: Fatigue,"Total N = 12, Any grade",2 (16.7) n (%)
same,TEAE related to study treatment: Febrile neutropenia,"Total N = 12, Any grade",2 (16.7) n (%)
same,TEAE related to study treatment: Headache,"Total N = 12, Any grade",1 (8.3) n (%)
same,TEAE related to study treatment: Hypocalcemia,"Total N = 12, Any grade",1 (8.3) n (%)
same,TEAE related to study treatment: Leukopenia,"Total N = 12, Any grade",12 (100) n (%)
same,TEAE related to study treatment: Lung infection,"Total N = 12, Any grade",1 (8.3) n (%)
same,TEAE related to study treatment: Lymphocytopenia,"Total N = 12, Any grade",2 (16.7) n (%)
same,TEAE related to study treatment: Nausea,"Total N = 12, Any grade",2 (16.7) n (%)
same,TEAE related to study treatment: Neutropenia,"Total N = 12, Any grade",11 (91.7) n (%)
same,TEAE related to study treatment: Pyrexia,"Total N = 12, Any grade",2 (16.7) n (%)
same,TEAE related to study treatment: Rash,"Total N = 12, Any grade",1 (8.3) n (%)
same,TEAE related to study treatment: Rash maculopapular,"Total N = 12, Any grade",2 (16.7) n (%)
same,TEAE related to study treatment: SVE (supraventricular extrasystoles),"Total N = 12, Any grade",1 (8.3) n (%)
same,TEAE related to study treatment: Stomatitis,"Total N = 12, Any grade",1 (8.3) n (%)
same,TEAE related to study treatment: Thrombocytopenia,"Total N = 12, Any grade",8 (66.7) n (%)
same,TEAE related to study treatment: Anemia,"Total N = 12, Grade 3",1 (8.3) n (%)
same,TEAE related to study treatment: Any,"Total N = 12, Grade 3",5 (41.7) n (%)
same,TEAE related to study treatment: Atrial fibrillation,"Total N = 12, Grade 3",0 n (%)
same,TEAE related to study treatment: Constipation,"Total N = 12, Grade 3",0 n (%)
same,TEAE related to study treatment: ECG QT prolonged,"Total N = 12, Grade 3",0 n (%)
same,TEAE related to study treatment: Fatigue,"Total N = 12, Grade 3",0 n (%)
same,TEAE related to study treatment: Febrile neutropenia,"Total N = 12, Grade 3",1 (8.3) n (%)
same,TEAE related to study treatment: Headache,"Total N = 12, Grade 3",0 n (%)
same,TEAE related to study treatment: Hypocalcemia,"Total N = 12, Grade 3",0 n (%)
same,TEAE related to study treatment: Leukopenia,"Total N = 12, Grade 3",5 (41.7) n (%)
same,TEAE related to study treatment: Lung infection,"Total N = 12, Grade 3",0 n (%)
same,TEAE related to study treatment: Lymphocytopenia,"Total N = 12, Grade 3",1 (8.3) n (%)
same,TEAE related to study treatment: Nausea,"Total N = 12, Grade 3",0 n (%)
same,TEAE related to study treatment: Neutropenia,"Total N = 12, Grade 3",4 (33.3) n (%)
same,TEAE related to study treatment: Pyrexia,"Total N = 12, Grade 3",0 n (%)
same,TEAE related to study treatment: Rash,"Total N = 12, Grade 3",0 n (%)
same,TEAE related to study treatment: Rash maculopapular,"Total N = 12, Grade 3",0 n (%)
same,TEAE related to study treatment: SVE (supraventricular extrasystoles),"Total N = 12, Grade 3",0 n (%)
same,TEAE related to study treatment: Stomatitis,"Total N = 12, Grade 3",0 n (%)
same,TEAE related to study treatment: Thrombocytopenia,"Total N = 12, Grade 3",3 (25.0) n (%)
same,TEAE related to study treatment: Anemia,"Total N = 12, Grade 3 + 4",2 (16.7) n (%)
same,TEAE related to study treatment: Any,"Total N = 12, Grade 3 + 4",12 (100) n (%)
same,TEAE related to study treatment: Atrial fibrillation,"Total N = 12, Grade 3 + 4",0 n (%)
same,TEAE related to study treatment: Constipation,"Total N = 12, Grade 3 + 4",0 n (%)
same,TEAE related to study treatment: ECG QT prolonged,"Total N = 12, Grade 3 + 4",0 n (%)
same,TEAE related to study treatment: Fatigue,"Total N = 12, Grade 3 + 4",0 n (%)
same,TEAE related to study treatment: Febrile neutropenia,"Total N = 12, Grade 3 + 4",2 (16.7) n (%)
same,TEAE related to study treatment: Headache,"Total N = 12, Grade 3 + 4",0 n (%)
same,TEAE related to study treatment: Hypocalcemia,"Total N = 12, Grade 3 + 4",0 n (%)
same,TEAE related to study treatment: Leukopenia,"Total N = 12, Grade 3 + 4",9 (75.0) n (%)
same,TEAE related to study treatment: Lung infection,"Total N = 12, Grade 3 + 4",0 n (%)
same,TEAE related to study treatment: Lymphocytopenia,"Total N = 12, Grade 3 + 4",1 (8.3) n (%)
same,TEAE related to study treatment: Nausea,"Total N = 12, Grade 3 + 4",0 n (%)
same,TEAE related to study treatment: Neutropenia,"Total N = 12, Grade 3 + 4",10 (83.3) n (%)
same,TEAE related to study treatment: Pyrexia,"Total N = 12, Grade 3 + 4",0 n (%)
same,TEAE related to study treatment: Rash,"Total N = 12, Grade 3 + 4",0 n (%)
same,TEAE related to study treatment: Rash maculopapular,"Total N = 12, Grade 3 + 4",0 n (%)
same,TEAE related to study treatment: SVE (supraventricular extrasystoles),"Total N = 12, Grade 3 + 4",0 n (%)
same,TEAE related to study treatment: Stomatitis,"Total N = 12, Grade 3 + 4",0 n (%)
same,TEAE related to study treatment: Thrombocytopenia,"Total N = 12, Grade 3 + 4",4 (33.3) n (%)
same,TEAE related to study treatment: Anemia,"Total N = 12, Grade 4",1 (8.3) n (%)
same,TEAE related to study treatment: Any,"Total N = 12, Grade 4",7 (58.3) n (%)
same,TEAE related to study treatment: Atrial fibrillation,"Total N = 12, Grade 4",0 n (%)
same,TEAE related to study treatment: Constipation,"Total N = 12, Grade 4",0 n (%)
same,TEAE related to study treatment: ECG QT prolonged,"Total N = 12, Grade 4",0 n (%)
same,TEAE related to study treatment: Fatigue,"Total N = 12, Grade 4",0 n (%)
same,TEAE related to study treatment: Febrile neutropenia,"Total N = 12, Grade 4",1 (8.3) n (%)
same,TEAE related to study treatment: Headache,"Total N = 12, Grade 4",0 n (%)
same,TEAE related to study treatment: Hypocalcemia,"Total N = 12, Grade 4",0 n (%)
same,TEAE related to study treatment: Leukopenia,"Total N = 12, Grade 4",4 (33.3) n (%)
same,TEAE related to study treatment: Lung infection,"Total N = 12, Grade 4",0 n (%)
same,TEAE related to study treatment: Lymphocytopenia,"Total N = 12, Grade 4",0 n (%)
same,TEAE related to study treatment: Nausea,"Total N = 12, Grade 4",0 n (%)
same,TEAE related to study treatment: Neutropenia,"Total N = 12, Grade 4",6 (50.0) n (%)
same,TEAE related to study treatment: Pyrexia,"Total N = 12, Grade 4",0 n (%)
same,TEAE related to study treatment: Rash,"Total N = 12, Grade 4",0 n (%)
same,TEAE related to study treatment: Rash maculopapular,"Total N = 12, Grade 4",0 n (%)
same,TEAE related to study treatment: SVE (supraventricular extrasystoles),"Total N = 12, Grade 4",0 n (%)
same,TEAE related to study treatment: Stomatitis,"Total N = 12, Grade 4",0 n (%)
same,TEAE related to study treatment: Thrombocytopenia,"Total N = 12, Grade 4",1 (8.3) n (%)
same,Frequently-reported TEAE: leukopenia,all 12 patients,100%
same,Frequently-reported TEAE: neutropenia,all 12 patients,91.7%
same,Frequently-reported TEAE: thrombocytopenia,all 12 patients,66.7%
same,Nonhematologic grade 3 or 4 treatment-related TEAE,all 12 patients,no reported nonhematologic grade 3 or 4 treatment‐related TEAE
same,Treatment-related grade 4 TEAE: anemia,all 12 patients (1 instance),8.3%
same,Treatment-related grade 4 TEAE: febrile neutropenia,all 12 patients (1 instance),8.3%
same,Treatment-related grade 4 TEAE: thrombocytopenia,all 12 patients (1 instance),8.3%
same,Treatment-related grade 4 TEAE: leukopenia,all 12 patients (4 patients),33.3%
same,Treatment-related grade 4 TEAE: neutropenia,all 12 patients (6 patients),50.0%
same,AE that led to treatment interruption,all patients,No patients experienced AE that led to treatment interruption
same,Clinically significant cardiac toxicities or AE related to QT prolongation,all patients,No clinically significant cardiac toxicities or AE related to QT prolongation were observed
same,Discontinuation of the study due to an AE,all patients,no patients discontinued the study due to an AE
same,Patient deaths during the study,all patients,No patient deaths were reported
same,Patients with at least 1 AE that led to a dose adjustment,all patients (8 patients),66.7%
same,Patients with at least 1 AE that led to dose reduction,all patients (Five patients),41.7%
same,Patients with at least 1 AE that led to a dose delay,all patients (Six patients),50.0%
same,Dose reduction due to febrile neutropenia,"all patients, 1 patient in each group",16.7%
same,Dose delay due to neutropenia,"all patients, 2 patients in each group",33.3%
same,Neutrophil count nadir in patients with grade 4 drug-related neutropenia,day of cycle,~8 days
same,Duration of grade 4 neutrophil decreases,"in most cases, transient",< 5 days
same,Tolerability (DLT frequency in cycle 1 <33%),"recommended dose of 105 mg/m^2, Japanese patients",confirmed
